Consider 13 compounds from ChEMBL document CHEMBL1153326, “Benzo(h)quinoline derivatives as G-quadruplex binding agents” (Bioorg Med Chem Lett, 2009).

Common to all, as to assay type: nucleic-acid assay
Experiment [1] has as its system Nucleic Acid. The experiment is described as follows: Binding affinity to human telomeric DNA G-quadruplex assessed as melting temperature at 0.5 uM by fluorescein-rhodamine based FRET assay. The procedure, abridged:
(§1)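 Human telomeric-repeat G-quadruplex oligo carrying a 5'/3' fluorescein–rhodamine FRET pair. Compound at 0.5 µM with the oligo at half that concentration, in 10 mM cacodylate, 100 mM NaCl, pH 7.4. Heated from 20 to 80 °C at 1 °C/min with a 2 min equilibration at each step. Emission read at 518 nm; Tm taken from the melting curve, ΔTm against no compound.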

Experiment [2] concerns Nucleic Acid. Briefly: Binding affinity to human telomeric DNA G-quadruplex assessed as change in melting temperature at 0.5 uM by fluorescein-rhodamine based FRET assay. Summed up:
as §1

For experiment [3], the system named is Nucleic Acid. Briefly: Displacement of thiazole orange from synthetic oligo 22G DNA G-quadruplex by fluorescence displacement assay. The procedure, abridged: (§2)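 Compound titrated into 0.25 µM oligonucleotide (22G quadruplex or 17 bp duplex) with thiazole orange in 10 mM cacodylate, pH 7.4, plus 100 mM KCl. Full fluorescence spectrum recorded after each addition and peak area plotted against compound concentration. Concentration cutting the area by 50% taken as IC50; binding constant calculated from a simple competitive binding model.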

The test system of experiment [4] is Nucleic Acid. Briefly: Displacement of thiazole orange from synthetic oligo 17bp DNA duplex by fluorescence displacement assay. Summed up: as §2
Experiment [5] has as its system Nucleic Acid. The experiment is described as follows: Selectivity for synthetic oligo 22G DNA G-quadruplex over synthetic oligo 17bp DNA duplex. The procedure, abridged:
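Ratio of the thiazole-orange displacement binding constant for the 22G quadruplex to that for the 17 bp duplex. Both constants come from titrating compound into 0.25 µM oligo with dye in 10 mM cacodylate, pH 7.4, 100 mM KCl, taking the 50% loss of peak area as IC50, and applying a competitive binding model.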

For experiment [6], the system named is Nucleic Acid. The experiment is described as follows: Binding affinity to human telomeric DNA assessed as equilibrium binding constant by SPR. Summed up:
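SPR steady-state analysis against human telomeric quadruplex and duplex DNA, with multiple injections over a range of drug concentrations. Binding constants derived from the relative instrument response.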

Experiment [7] deals with Nucleic Acid. Briefly: Binding affinity to DNA G-quadruplex.

Regarding `O=C(NCCN1CCCCC1)c1c[nH]c2c(ccc3ccccc32)c1=O`, in experiment [1], the Tm was 56.4 °C. The ΔTm in experiment [2] was found to be 5.17 °C. Moreover, the results for the K in experiment [3] and in experiment [4] were 2.5 ×10⁵ /M and 0.24 ×10⁵ /M, respectively. In experiment [5], the Ratio is 10.4.

Take `CN(C)c1ccc(NC(=O)c2c[nH]c3c(ccc4ccccc43)c2=O)cc1`: the Tm in experiment [1] is 51.4 °C. Further, the ΔTm in experiment [2] was found to be 0.19 °C. Moreover, the values for the K in experiment [3] and in experiment [4] were 0.53 ×10⁵ /M and 0.74 ×10⁵ /M, respectively. In addition, the Ratio in experiment [5] came to 0.71.

`CN1CCN(CCNC(=O)c2c[nH]c3c(ccc4ccccc43)c2=O)CC1`: the Tm in experiment [1] came out at 54.9 °C. In experiment [2], the ΔTm amounted to 3.69 °C. Moreover, the results for the K in experiment [3], in experiment [4] and in experiment [6] were 0.19 ×10⁵ /M, 0.5 ×10⁵ /M and 0.5 ×10⁵ /M, respectively. Also, in experiment [5], the Ratio came to 0.37.

Turning to `CN(C)c1ccc(NC(=O)c2cc(=O)c3ccc4ccccc4c3[nH]2)cc1`, the Tm in experiment [1] is 51.6 °C. The ΔTm in experiment [2] is 0.41 °C. For the same compound, the K amounted to 3.9 ×10⁵ /M in experiment [3], 0.53 ×10⁵ /M in experiment [4] and 0.3 ×10⁵ /M in experiment [6]. Moreover, in experiment [5], the Ratio was determined as 7.4.

As to `O=C(Nc1ccncc1)c1cc(=O)c2ccc3ccccc3c2[nH]1`, the Tm in experiment [1] was 51.9 °C. Moreover, the ΔTm in experiment [2] was found to be 0.69 °C. Also, the K came out at 0.42 ×10⁵ /M in experiment [3] and 0.5 ×10⁵ /M in experiment [4]. In addition, in experiment [5], the Ratio turned out to be 0.84.

The compound `CN(C)CCCNC(=O)c1cc2[nH]c3c(cnc4ccc([N+](=O)[O-])cc43)c(=O)c2n1C` came in with a Kapp in experiment [7] of 2.7 ×10⁴ /M.

`O=C(Nc1ccncc1)c1c[nH]c2c(ccc3ccccc32)c1=O`: in experiment [1], the Tm was determined as 56.5 °C. Besides, in experiment [2], the thermal shift (ΔTm) came out at 5.29 °C. Moreover, the figures for the K in experiment [3] and in experiment [4] were 1.4 ×10⁵ /M and 2.5 ×10⁵ /M, respectively. Moreover, the Ratio in experiment [5] amounted to 0.51.

Take `O=C(NCCN1CCNCC1)c1cc(=O)c2ccc3ccccc3c2[nH]1`: the Tm in experiment [1] was determined as 52.5 °C. The shift in melting temperature (ΔTm) in experiment [2] came to 1.27 °C. Further, the K in experiment [3] came out at 0.53 ×10⁵ /M; in experiment [4] it was 2.5 ×10⁵ /M. The Ratio in experiment [5] is 0.21.

Regarding `O=C(Nc1ccccc1)c1c[nH]c2c(ccc3ccccc32)c1=O`, the Tm in experiment [1] stood at 52.3 °C. The ΔTm in experiment [2] turned out to be 1.05 °C. In addition, the K worked out at 1.4 ×10⁵ /M in experiment [3] and 6 ×10⁵ /M in experiment [4]. In addition, in experiment [5], the Ratio was found to be 0.22.

Regarding `O=C(NCCN1CCCC1)c1cc(=O)c2ccc3ccccc3c2[nH]1`, in experiment [1], the Tm was 52.6 °C. For the same compound, in experiment [2], the ΔTm came to 1.35 °C. Further, the results for the K in experiment [3] and in experiment [4] were 0.23 ×10⁵ /M and 0.41 ×10⁵ /M, respectively. The Ratio in experiment [5] was determined as 0.55.

As for `O=C(NCCN1CCCCC1)c1cc(=O)c2ccc3ccccc3c2[nH]1`, in experiment [1], the Tm worked out at 52.2 °C. The shift in melting temperature (ΔTm) in experiment [2] is 1 °C. The values for the K in experiment [3] and in experiment [4] were 0.05 ×10⁵ /M and 1.1 ×10⁵ /M, respectively. Besides, in experiment [5], the Ratio amounted to 0.05.

On to `O=C(NCCN1CCNCC1)c1c[nH]c2c(ccc3ccccc32)c1=O`, for which the Tm in experiment [1] is 52.4 °C. For the same compound, in experiment [2], the ΔTm came out at 1.19 °C. Moreover, the K was found to be 0.3 ×10⁵ /M in experiment [3] and 0.75 ×10⁵ /M in experiment [4]. For the same compound, in experiment [5], the Ratio is 0.4.

As to `O=C(NCCN1CCCC1)c1c[nH]c2c(ccc3ccccc32)c1=O`, the Tm in experiment [1] was 56 °C. The ΔTm in experiment [2] was 4.36 °C. The K was determined as 0.53 ×10⁵ /M in experiment [3], 0.21 ×10⁵ /M in experiment [4] and 0.4 ×10⁵ /M in experiment [6]. The Ratio in experiment [5] was 2.5.
